Active and inactive are the calls of the source. No cut-off for these calls is given here.
What was measured:
HT-29 [1] = test: Antiangiogenic activity in human HT29 cells assessed as reduction in IL-1beta secretion at 5 uM after 24 hrs by ELISA; format: functional, cell-based
Outline: (§1)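 HT-29 cells at 5 x 10^4 per well, cultured 24 h and then exposed to 5 µM compound. Conditioned medium collected on ice and stored at -80 °C. Cytokines and angiogenic, vascular-injury and chemokine factors measured by multiplex panels with overnight supernatant incubation (Angiogenesis Panel 1 and Vascular Injury Panel 2 same day). Medium undiluted except 1:4 for Vascular Injury Panel 2. Secretion normalised to lysate protein by BCA.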

HT-29 [2] = test: Antiproliferative activity against human HT-29 cells assessed as reduction in cell viability after 72 hrs by alamar blue assay; format: functional, cell-based; details: HT-29, 72 h
Outline: (§2)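 Cells seeded at 5 x 10^3/well (MCF-7) or 1 x 10^4/well (HT-29, HEK-293T) and treated after 24 h with serial dilutions (0.001-100 µM) in 1% v/v ethanol vehicle. Alamar Blue 10% v/v added at 72 h, then 3-5 h at 37 °C in the dark; fluorescence ex 530/em 590 nm. Viability relative to vehicle; IC50 from dose-response curves; mean of three experiments in triplicate.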

HT-29 [3] = test: Potency index, ratio of CA-4 IC50 to test compound IC50 for human HT-29 cells; format: functional
HT-29 [4] = test: Antiangiogenic activity in human HT29 cells assessed as reduction in IL-1alpha secretion at 5 uM after 24 hrs by ELISA; format: functional, cell-based; outline: as §1
[5] = Selectivity index, ratio of IC50 for human MCF7 cells to IC50 for human HT-29 cells assessed as reduction in cell viability after 72 hrs by alamar blue assay; format: functional
HT-29 [6] = test: Antiangiogenic activity in human HT29 cells assessed as reduction in VEGF secretion at 5 uM after 24 hrs by ELISA; format: functional, cell-based; outline: as §1
MCF7 = test: Antiproliferative activity against human MCF7 cells assessed as reduction in cell viability after 72 hrs by alamar blue assay; format: functional, cell-based; details: MCF7, 72 h; outline: as §2
Bos taurus = species on record: Bos taurus; test: Inhibition of bovine brain tubulin polymerization at 10 uM measured at 30 sec interval for 30 mins in presence of GTP by turbidimetry-based spectrophotometric method
HT-29 [7] = test: Antiangiogenic activity in human HT-29 cells assessed as increase in IL-1RA secretion at 5 uM after 24 hrs by ELISA; format: functional, cell-based; outline: as §1

IC50 (HT-29 [2]): 7 nM
IC50 (MCF7): 5 nM
Compound: COc1ccc([C@H]2[C@H](O)C(=O)N2c2cc(OC)c(OC)c(OC)c2)cc1C
Activity (HT-29 [1]): inactive
Ratio IC50 (HT-29 [3]): 600
Activity (HT-29 [4]): inactive
Ratio IC50 [5]: 0.71
Activity (HT-29 [6]): inactive
inhibition (Bos taurus): Active
Activity (HT-29 [7]): Active
